Reference: ChEMBL document CHEMBL1137648, “Synergistic efficacy of the combination of ST-246 with CMX001 against orthopoxviruses” (Antimicrob Agents Chemother, 2007)

Assays:
Vaccinia virus [1] = test: Antiviral activity against Vaccinia virus Copenhagen in HFF cells assessed as reduction plaque formation after 3 days; type: functional, organism-based; conditions: Orthopoxvirus vaccinia, 72 h
Vaccinia virus [2] = test: Antiviral activity against Vaccinia virus WR in HFF cells assessed as reduction plaque formation after 3 days; type: functional, organism-based; conditions: Orthopoxvirus vaccinia, 72 h
Cowpox virus [3] = test: Antiviral activity against Cowpox virus Brighton in HFF cells assessed as reduction plaque formation after 3 days; type: functional, organism-based, Cowpox virus (Brighton Red); conditions: 72 h
[4] = Cytotoxicity against HFF cells after 7 days by neutral red assay; type: cell-based; conditions: human
Summary of the method: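 Confluent non-dividing HFF cells (2.5 x 10^4 cells/well) were exposed to a drug concentration series for 7 days at 37°C. Monolayers were then neutral red-stained, and the CC50 is the concentration cytotoxic to 50% of uninfected cells. Values are the mean of ≥2 assays ± standard deviation.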

[5] = Selectivity index, ratio CC50 for HFF cells to EC50 for Vaccinia virus Copenhagen; type: toxicity, cell-based; conditions: human, read-out: Ratio CC50/EC50
[6] = Selectivity index, ratio CC50 for HFF cells to EC50 for Vaccinia virus WR; type: toxicity, cell-based; conditions: human, read-out: Ratio CC50/EC50
[7] = Selectivity index, ratio CC50 for HFF cells to EC50 for Cowpox virus Brighton; type: toxicity, cell-based; conditions: human, read-out: Ratio CC50/EC50
Cowpox virus [8] = test: Antiviral activity against Cowpox virus Brighton infected BALB/c mouse assessed as virus-induced mortality at 15 mg/kg, ip once daily for 5 days; type: functional, Cowpox virus (Brighton Red); conditions: route intraperitoneal
Cowpox virus [9] = test: Antiviral activity against Cowpox virus Brighton infected BALB/c mouse assessed as virus-induced mortality at 15 mg/kg, ip treated for 5 days after 3 days of viral inoculation; type: functional, Cowpox virus (Brighton Red); conditions: route intraperitoneal
Cowpox virus [10] = test: Antiviral activity against Cowpox virus Brighton infected BALB/c mouse assessed as virus-induced mortality at 15 mg/kg, ip treated for 5 days after 6 days of viral inoculation; type: functional, Cowpox virus (Brighton Red); conditions: route intraperitoneal
Cowpox virus [11] = test: Antiviral activity against Cowpox virus Brighton infected BALB/c mouse assessed as virus-induced mean day of death at 15 mg/kg, ip treated for 5 days after 6 days of viral inoculation; type: functional, Cowpox virus (Brighton Red); conditions: route intraperitoneal
Cowpox virus [12] = test: Antiviral activity against Cowpox virus Brighton infected BALB/c mouse assessed as virus-induced mortality at 25 mg/kg, ip treated for 5 days after 6 days of viral inoculation; type: functional, Cowpox virus (Brighton Red); conditions: route intraperitoneal
Cowpox virus [13] = test: Antiviral activity against Cowpox virus Brighton infected BALB/c mouse assessed as virus-induced mortality at 5 mg/kg, ip treated for 5 days after 6 days of viral inoculation; type: functional, Cowpox virus (Brighton Red); conditions: route intraperitoneal
Cowpox virus [14] = test: Antiviral activity against Cowpox virus Brighton infected BALB/c mouse assessed as virus-induced mean day of death at 25 mg/kg, ip treated for 5 days after 6 days of viral inoculation; type: functional, Cowpox virus (Brighton Red); conditions: route intraperitoneal
Cowpox virus [15] = test: Antiviral activity against Cowpox virus Brighton infected BALB/c mouse assessed as virus-induced mean day of death at 5 mg/kg, ip treated for 5 days after 6 days of viral inoculation; type: functional, Cowpox virus (Brighton Red); conditions: route intraperitoneal
Cowpox virus [16] = test: Antiviral activity against Cowpox virus Brighton infected BALB/c mouse assessed as virus-induced mean day of death at 1 mg/kg, po treated for 5 days after 6 days of viral inoculation; type: functional, Cowpox virus (Brighton Red)
Cowpox virus [17] = test: Antiviral activity against Cowpox virus Brighton in HFF cells assessed as inhibition of viral replication after 7 days; type: functional, organism-based, Cowpox virus (Brighton Red); conditions: 168 h
Ectromelia virus Moscow = test: Antiviral activity against Ectromelia virus Moscow in HFF cells assessed as inhibition of viral replication after 7 days; type: functional, organism-based; conditions: 168 h
Cowpox virus [18] = test: Antiviral activity against Cowpox virus Brighton infected BALB/c mouse assessed as virus-induced mortality at 10 mg/kg, po treated for 5 days after 1 day of viral inoculation; type: functional, Cowpox virus (Brighton Red)
Cowpox virus [19] = test: Antiviral activity against Cowpox virus Brighton infected BALB/c mouse assessed as virus-induced mortality at 3 mg/kg, po treated for 5 days after 1 day of viral inoculation; type: functional, Cowpox virus (Brighton Red)
Cowpox virus [20] = test: Antiviral activity against Cowpox virus Brighton infected BALB/c mouse assessed as virus-induced mortality at 1 mg/kg, po treated for 5 days after 1 day of viral inoculation; type: functional, Cowpox virus (Brighton Red)
Cowpox virus [21] = test: Antiviral activity against Cowpox virus Brighton infected BALB/c mouse assessed as virus-induced mean day of death at 10 mg/kg, po treated for 5 days after 1 day of viral inoculation; type: functional, Cowpox virus (Brighton Red)
Cowpox virus [22] = test: Antiviral activity against Cowpox virus Brighton infected BALB/c mouse assessed as virus-induced mean day of death at 3 mg/kg, po treated for 5 days after 1 day of viral inoculation; type: functional, Cowpox virus (Brighton Red)
Cowpox virus [23] = test: Antiviral activity against Cowpox virus Brighton infected BALB/c mouse assessed as virus-induced mean day of death at 1 mg/kg, po treated for 5 days after 1 day of viral inoculation; type: functional, Cowpox virus (Brighton Red)
Cowpox virus [24] = test: Antiviral activity against Cowpox virus Brighton infected BALB/c mouse assessed as virus-induced mortality at 10 mg/kg, po treated for 5 days after 3 days of viral inoculation; type: functional, Cowpox virus (Brighton Red)
Cowpox virus [25] = test: Antiviral activity against Cowpox virus Brighton infected BALB/c mouse assessed as virus-induced mortality at 3 mg/kg, po treated for 5 days after 3 days of viral inoculation; type: functional, Cowpox virus (Brighton Red)
Cowpox virus [26] = test: Antiviral activity against Cowpox virus Brighton infected BALB/c mouse assessed as virus-induced mortality at 1 mg/kg, po treated for 5 days after 3 days of viral inoculation; type: functional, Cowpox virus (Brighton Red)
Cowpox virus [27] = test: Antiviral activity against Cowpox virus Brighton infected BALB/c mouse assessed as virus-induced mean day of death at 10 mg/kg, po treated for 5 days after 3 days of viral inoculation; type: functional, Cowpox virus (Brighton Red)
Cowpox virus [28] = test: Antiviral activity against Cowpox virus Brighton infected BALB/c mouse assessed as virus-induced mean day of death at 3 mg/kg, po treated for 5 days after 3 days of viral inoculation; type: functional, Cowpox virus (Brighton Red)
Cowpox virus [29] = test: Antiviral activity against Cowpox virus Brighton infected BALB/c mouse assessed as virus-induced mean day of death at 1 mg/kg, po treated for 5 days after 3 days of viral inoculation; type: functional, Cowpox virus (Brighton Red)
Cowpox virus [30] = test: Antiviral activity against Cowpox virus Brighton infected BALB/c mouse assessed as virus-induced mortality at 10 mg/kg, po treated for 5 days after 6 days of viral inoculation; type: functional, Cowpox virus (Brighton Red)
Cowpox virus [31] = test: Antiviral activity against Cowpox virus Brighton infected BALB/c mouse assessed as virus-induced mortality at 3 mg/kg, po treated for 5 days after 6 days of viral inoculation; type: functional, Cowpox virus (Brighton Red)
Cowpox virus [32] = test: Antiviral activity against Cowpox virus Brighton infected BALB/c mouse assessed as virus-induced mortality at 1 mg/kg, po treated for 5 days after 6 days of viral inoculation; type: functional, Cowpox virus (Brighton Red)
Cowpox virus [33] = test: Antiviral activity against Cowpox virus Brighton infected BALB/c mouse assessed as virus-induced mean day of death at 10 mg/kg, po treated for 5 days after 6 days of viral inoculation; type: functional, Cowpox virus (Brighton Red)
Cowpox virus [34] = test: Antiviral activity against Cowpox virus Brighton infected BALB/c mouse assessed as virus-induced mean day of death at 3 mg/kg, po treated for 5 days after 6 days of viral inoculation; type: functional, Cowpox virus (Brighton Red)
Monkeypox virus = test: Antiviral activity against Monkeypox virus in HFF cells assessed as inhibition of viral replication after 7 days; type: functional, organism-based; conditions: 168 h
Camelpox virus = test: Antiviral activity against Camelpox virus in HFF cells assessed as inhibition of viral replication after 7 days; type: functional, organism-based; conditions: 168 h
Vaccinia virus [35] = test: microbe, parasite or virus in culture; conditions: Orthopoxvirus vaccinia, Copenhagen, HFF, 168 h
Variola virus = test: microbe, parasite or virus in culture; conditions: HFF, 168 h
Cowpox virus [36] = test: Antiviral activity against Cowpox virus Brighton infected BALB/c mouse assessed as virus-induced mean day of death at 0.3 mg/kg, po treated for 5 days after 6 days of viral inoculation; type: functional, Cowpox virus (Brighton Red)
Cowpox virus [37] = test: Antiviral activity against Cowpox virus Brighton infected BALB/c mouse assessed as virus-induced mortality at 0.3 mg/kg, po treated for 5 days after 1 day of viral inoculation; type: functional, Cowpox virus (Brighton Red)
Cowpox virus [38] = test: Antiviral activity against Cowpox virus Brighton infected BALB/c mouse assessed as virus-induced mean day of death at 0.3 mg/kg, po treated for 5 days after 1 day of viral inoculation; type: functional, Cowpox virus (Brighton Red)
Cowpox virus [39] = test: Antiviral activity against Cowpox virus Brighton infected BALB/c mouse assessed as virus-induced mortality at 0.3 mg/kg, po treated for 5 days after 3 days of viral inoculation; type: functional, Cowpox virus (Brighton Red)
Cowpox virus [40] = test: Antiviral activity against Cowpox virus Brighton infected BALB/c mouse assessed as virus-induced mean day of death at 0.3 mg/kg, po treated for 5 days after 3 days of viral inoculation; type: functional, Cowpox virus (Brighton Red)
Cowpox virus [41] = test: Antiviral activity against Cowpox virus Brighton infected BALB/c mouse assessed as virus-induced mortality at 0.3 mg/kg, po treated for 5 days after 6 days of viral inoculation; type: functional, Cowpox virus (Brighton Red)

Structure (SMILES): Nc1ccn(C[C@@H](CO)OCP(=O)(O)O)c(=O)n1.O.O [CIDOFOVIR]
- EC50 (Vaccinia virus [1]): 29200 nM
- EC50 (Vaccinia virus [2]): 33000 nM
- EC50 (Cowpox virus [3]): 41100 nM
- CC50 at 168 h [4]: > 317000 nM
- selectivity ratio [5]: > 10.9
- selectivity ratio [6]: ≥ 9.6
- selectivity ratio [7]: > 7.7
- Activity (Cowpox virus [8]): 0%
- Activity (Cowpox virus [9]): 0%
- Activity (Cowpox virus [10]): 60%
- Activity (Cowpox virus [11]): 12.8 days
- Activity (Cowpox virus [12]): 80%
- Activity (Cowpox virus [13]): 93%
- Activity (Cowpox virus [14]): 11.5 days
- Activity (Cowpox virus [15]): 11.2 days

Structure (SMILES): O=C(NN1C(=O)[C@@H]2[C@@H]3C=C[C@@H]([C@H]4C[C@@H]34)[C@@H]2C1=O)c1ccc(C(F)(F)F)cc1 [TECOVIRIMAT]
- EC50 (Vaccinia virus [1]): 50 nM
- EC50 (Vaccinia virus [2]): 100 nM
- EC50 (Cowpox virus [3]): 480 nM
- CC50 at 168 h [4]: > 100000 nM
- selectivity ratio [5]: > 2000
- Activity (Cowpox virus [16]): 9.5 days
- EC50 (Cowpox virus [17]): ≤ 70 nM
- EC50 (Ectromelia virus Moscow): ≤ 70 nM
- selectivity ratio [6]: > 1000
- selectivity ratio [7]: > 208
- Activity (Cowpox virus [18]): 73%
- Activity (Cowpox virus [19]): 20%
- Activity (Cowpox virus [20]): 100%
- Activity (Cowpox virus [21]): 13.2 days
- Activity (Cowpox virus [22]): 11.3 days
- Activity (Cowpox virus [23]): 9.4 days
- Activity (Cowpox virus [24]): 13%
- Activity (Cowpox virus [25]): 33%
- Activity (Cowpox virus [26]): 100%
- Activity (Cowpox virus [27]): 15.5 days
- Activity (Cowpox virus [28]): 15.2 days
- Activity (Cowpox virus [29]): 14.4 days
- Activity (Cowpox virus [30]): 100%
- Activity (Cowpox virus [31]): 80%
- Activity (Cowpox virus [32]): 100%
- Activity (Cowpox virus [33]): 13.5 days
- Activity (Cowpox virus [34]): 13.5 days
- EC50 (Monkeypox virus): ≤ 70 nM
- EC50 (Camelpox virus): ≤ 70 nM
- EC50 (Vaccinia virus [35]): ≤ 70 nM
- EC50 (Variola virus): ≤ 70 nM

Structure (SMILES): CCCCCCCCCCCCCCCCOCCCOP(=O)(O)CO[C@H](CO)Cn1ccc(N)nc1=O [BRINCIDOFOVIR]
- EC50 (Vaccinia virus [1]): 140 nM
- EC50 (Vaccinia virus [2]): 130 nM
- EC50 (Cowpox virus [3]): 240 nM
- CC50 at 168 h [4]: 42000 nM
- selectivity ratio [5]: 300
- Activity (Cowpox virus [16]): 9.9 days
- Activity (Cowpox virus [36]): 10 days
- selectivity ratio [6]: 323
- selectivity ratio [7]: 175
- Activity (Cowpox virus [19]): 0%
- Activity (Cowpox virus [20]): 20%
- Activity (Cowpox virus [37]): 73%
- Activity (Cowpox virus [23]): 13.7 days
- Activity (Cowpox virus [38]): 11.7 days
- Activity (Cowpox virus [25]): 27%
- Activity (Cowpox virus [26]): 100%
- Activity (Cowpox virus [39]): 87%
- Activity (Cowpox virus [28]): 16.3 days
- Activity (Cowpox virus [29]): 12 days
- Activity (Cowpox virus [40]): 12.8 days
- Activity (Cowpox virus [31]): 100%
- Activity (Cowpox virus [32]): 100%
- Activity (Cowpox virus [41]): 100%
- Activity (Cowpox virus [34]): 9.9 days
